ChEMBL document CHEMBL4433220, “Identification of the 2-Benzoxazol-2-yl-phenol Scaffold as New Hit for JMJD3 Inhibition” (ACS Med Chem Lett, 2019)
Values belong to the compound of their own block, whether it stands above or below them. Calls of active or inactive are those of the source. No cut-off for these calls is given here.

Experiments:
[1] = target: T1, Lysine-specific demethylase 6B (Homo sapiens, UniProt O15054); test: Inhibition of recombinant human JMJD3 expressed in baculovirus infected Sf9 cells at 25 uM using biotinylated histone H3 peptide as substrate incubated for 15 mins followed by substrate addition and measured after 60 mins by AlphaScreen assay relative to control
In short: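 JMJD3 demethylase activity measured by AlphaScreen with compound at 25 μM; means ± SEM, n = 3.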

A-375 [2] = test: Cell cycle arrest in human A375 cells assessed as accumulation at G1 phase at 100 uM incubated for 24 hrs by propidium iodide staining-based flow cytometry (reference value: 59.63%); format: functional
In short: (§1)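 A375 melanoma cells exposed to compound at 1, 5, 10, 20, 40, 80 or 100 μM for 24 h. Cells were collected, fixed in iced 70% ethanol for 2 h and stained with propidium iodide. Cell-cycle distribution was read by flow cytometry, n = 3. […]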

A-375 [3] = test: Cell cycle arrest in human A375 cells assessed as accumulation at G2/M phase at 20 uM incubated for 24 hrs by propidium iodide staining-based flow cytometry (reference value: 10.81%); format: functional; in short: as §1
A-375 [4] = test: Cell cycle arrest in human A375 cells assessed as accumulation at S phase at 20 uM incubated for 24 hrs by propidium iodide staining-based flow cytometry (reference value: 29.56%); format: functional; in short: as §1
[5] = target: T1, Lysine-specific demethylase 6B; test: Inhibition of recombinant human JMJD3 expressed in baculovirus infected Sf9 cells using biotinylated histone H3 peptide as substrate incubated for 15 mins followed by substrate addition and measured after 60 mins by AlphaScreen assay
A-375 [6] = test: Antiproliferative activity against human A375 cells incubated for 24 hrs by propidium iodide staining based flow cytometric analysis; settings: A-375, 24 h
A-375 [7] = test: Cell cycle arrest in human A375 cells assessed as accumulation at G2/M phase at 80 uM incubated for 24 hrs by propidium iodide staining-based flow cytometry (reference value: 10.81%); format: functional; in short: as §1
[8] = target: Lysine-specific demethylase 6A (Homo sapiens, UniProt O15550); test: Inhibition of UTX (unknown origin) using histone H3 peptide as substrate incubated for 30 mins followed by substrate addition by AlphaScreen assay
A-375 [9] = test: Cell cycle arrest in human A375 cells assessed as accumulation at S phase at 40 uM incubated for 24 hrs by propidium iodide staining-based flow cytometry (reference value: 29.56%); format: functional; in short: as §1
A-375 [10] = test: Cell cycle arrest in human A375 cells assessed as accumulation at S phase at 100 uM incubated for 24 hrs by propidium iodide staining-based flow cytometry (reference value: 29.56%); format: functional; in short: as §1
A-375 [11] = test: Cell cycle arrest in human A375 cells assessed as accumulation at G1 phase at 20 uM incubated for 24 hrs by propidium iodide staining-based flow cytometry (reference value: 59.63%); format: functional; in short: as §1
A-375 [12] = test: Cell cycle arrest in human A375 cells assessed as accumulation at S phase at 80 uM incubated for 24 hrs by propidium iodide staining-based flow cytometry (reference value: 29.56%); format: functional; in short: as §1
A-375 [13] = test: Cell cycle arrest in human A375 cells assessed as accumulation at G2/M phase at 100 uM incubated for 24 hrs by propidium iodide staining-based flow cytometry (reference value: 10.81%); format: functional; in short: as §1
A-375 [14] = test: Cell cycle arrest in human A375 cells assessed as accumulation at G1 phase at 40 uM incubated for 24 hrs by propidium iodide staining-based flow cytometry (reference value: 59.63%); format: functional; in short: as §1
[15] = target: T1, Lysine-specific demethylase 6B; test: Inhibition of JMJD3 in human A375 cells assessed as reduction in decrease of the H3K27me2 level at 100 uM incubated for 24 hrs by Western blot analysis; format: cell-based
In short: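 A375 melanoma cells treated with 100 μM compound for 4 and 24 h, then lysed and run on SDS-PAGE. Western blot on nitrocellulose was probed with anti-H3K27me2 antibody.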

A-375 [16] = test: Cell cycle arrest in human A375 cells assessed as accumulation at G1 phase at 80 uM incubated for 24 hrs by propidium iodide staining-based flow cytometry (reference value: 59.63%); format: functional; in short: as §1
[17] = Apparent permeability of the compound in pH 7.4 phosphate buffer solution at 0.5 mM incubated for 24 hrs under gentle shaking condition by HPLC-UV detector based PAMPA assay; format: ADME
In short: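 Parallel artificial membrane permeability assay (PAMPA); apparent permeability (Papp) reported in cm/s.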

A-375 [18] = test: Cell cycle arrest in human A375 cells assessed as accumulation at G2/M phase at 40 uM incubated for 24 hrs by propidium iodide staining-based flow cytometry (reference value: 10.81%); format: functional; in short: as §1

T1 sequence (O15054 whole entry): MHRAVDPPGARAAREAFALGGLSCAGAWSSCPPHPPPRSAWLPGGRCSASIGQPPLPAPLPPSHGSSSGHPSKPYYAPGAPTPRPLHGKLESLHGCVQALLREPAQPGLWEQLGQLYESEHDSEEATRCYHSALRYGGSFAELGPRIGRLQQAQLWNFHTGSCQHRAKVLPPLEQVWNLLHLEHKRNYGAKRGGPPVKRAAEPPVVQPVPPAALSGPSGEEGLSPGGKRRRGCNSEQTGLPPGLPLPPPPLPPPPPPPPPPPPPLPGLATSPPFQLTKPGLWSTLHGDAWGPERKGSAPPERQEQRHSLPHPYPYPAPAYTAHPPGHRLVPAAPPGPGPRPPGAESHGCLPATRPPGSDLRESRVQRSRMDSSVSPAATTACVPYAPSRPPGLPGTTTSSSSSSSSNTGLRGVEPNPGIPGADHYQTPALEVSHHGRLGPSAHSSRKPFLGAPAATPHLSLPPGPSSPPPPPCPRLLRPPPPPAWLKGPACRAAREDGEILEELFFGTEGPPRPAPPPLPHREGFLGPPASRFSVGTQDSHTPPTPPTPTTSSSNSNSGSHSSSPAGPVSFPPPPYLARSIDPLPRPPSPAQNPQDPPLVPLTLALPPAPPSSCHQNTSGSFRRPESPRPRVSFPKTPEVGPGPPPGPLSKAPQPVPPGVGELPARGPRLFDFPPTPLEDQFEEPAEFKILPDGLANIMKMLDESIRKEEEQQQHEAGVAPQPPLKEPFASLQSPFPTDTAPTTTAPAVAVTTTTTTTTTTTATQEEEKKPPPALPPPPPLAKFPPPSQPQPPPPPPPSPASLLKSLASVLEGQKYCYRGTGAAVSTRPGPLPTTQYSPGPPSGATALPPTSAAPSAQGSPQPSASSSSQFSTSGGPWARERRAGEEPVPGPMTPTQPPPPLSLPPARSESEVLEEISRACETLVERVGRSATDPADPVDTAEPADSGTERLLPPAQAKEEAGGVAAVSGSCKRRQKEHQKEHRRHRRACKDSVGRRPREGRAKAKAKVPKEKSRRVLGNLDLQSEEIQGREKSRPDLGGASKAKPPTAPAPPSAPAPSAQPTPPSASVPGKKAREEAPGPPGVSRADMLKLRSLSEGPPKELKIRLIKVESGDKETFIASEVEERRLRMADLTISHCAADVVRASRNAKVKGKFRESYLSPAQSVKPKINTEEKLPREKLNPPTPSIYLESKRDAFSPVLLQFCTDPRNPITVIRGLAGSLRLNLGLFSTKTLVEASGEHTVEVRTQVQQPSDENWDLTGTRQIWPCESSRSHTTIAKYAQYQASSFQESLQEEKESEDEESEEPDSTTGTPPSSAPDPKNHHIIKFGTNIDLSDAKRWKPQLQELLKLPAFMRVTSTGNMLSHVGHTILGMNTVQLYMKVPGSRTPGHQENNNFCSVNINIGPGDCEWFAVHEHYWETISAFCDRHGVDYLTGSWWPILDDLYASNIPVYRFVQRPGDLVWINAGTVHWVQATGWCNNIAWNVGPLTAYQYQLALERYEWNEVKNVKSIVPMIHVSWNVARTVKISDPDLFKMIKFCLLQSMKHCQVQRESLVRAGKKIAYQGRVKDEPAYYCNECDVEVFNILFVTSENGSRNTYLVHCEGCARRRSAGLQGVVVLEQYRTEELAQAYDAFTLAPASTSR
Chain of Lysine-specific demethylase 6A (O15550 whole entry): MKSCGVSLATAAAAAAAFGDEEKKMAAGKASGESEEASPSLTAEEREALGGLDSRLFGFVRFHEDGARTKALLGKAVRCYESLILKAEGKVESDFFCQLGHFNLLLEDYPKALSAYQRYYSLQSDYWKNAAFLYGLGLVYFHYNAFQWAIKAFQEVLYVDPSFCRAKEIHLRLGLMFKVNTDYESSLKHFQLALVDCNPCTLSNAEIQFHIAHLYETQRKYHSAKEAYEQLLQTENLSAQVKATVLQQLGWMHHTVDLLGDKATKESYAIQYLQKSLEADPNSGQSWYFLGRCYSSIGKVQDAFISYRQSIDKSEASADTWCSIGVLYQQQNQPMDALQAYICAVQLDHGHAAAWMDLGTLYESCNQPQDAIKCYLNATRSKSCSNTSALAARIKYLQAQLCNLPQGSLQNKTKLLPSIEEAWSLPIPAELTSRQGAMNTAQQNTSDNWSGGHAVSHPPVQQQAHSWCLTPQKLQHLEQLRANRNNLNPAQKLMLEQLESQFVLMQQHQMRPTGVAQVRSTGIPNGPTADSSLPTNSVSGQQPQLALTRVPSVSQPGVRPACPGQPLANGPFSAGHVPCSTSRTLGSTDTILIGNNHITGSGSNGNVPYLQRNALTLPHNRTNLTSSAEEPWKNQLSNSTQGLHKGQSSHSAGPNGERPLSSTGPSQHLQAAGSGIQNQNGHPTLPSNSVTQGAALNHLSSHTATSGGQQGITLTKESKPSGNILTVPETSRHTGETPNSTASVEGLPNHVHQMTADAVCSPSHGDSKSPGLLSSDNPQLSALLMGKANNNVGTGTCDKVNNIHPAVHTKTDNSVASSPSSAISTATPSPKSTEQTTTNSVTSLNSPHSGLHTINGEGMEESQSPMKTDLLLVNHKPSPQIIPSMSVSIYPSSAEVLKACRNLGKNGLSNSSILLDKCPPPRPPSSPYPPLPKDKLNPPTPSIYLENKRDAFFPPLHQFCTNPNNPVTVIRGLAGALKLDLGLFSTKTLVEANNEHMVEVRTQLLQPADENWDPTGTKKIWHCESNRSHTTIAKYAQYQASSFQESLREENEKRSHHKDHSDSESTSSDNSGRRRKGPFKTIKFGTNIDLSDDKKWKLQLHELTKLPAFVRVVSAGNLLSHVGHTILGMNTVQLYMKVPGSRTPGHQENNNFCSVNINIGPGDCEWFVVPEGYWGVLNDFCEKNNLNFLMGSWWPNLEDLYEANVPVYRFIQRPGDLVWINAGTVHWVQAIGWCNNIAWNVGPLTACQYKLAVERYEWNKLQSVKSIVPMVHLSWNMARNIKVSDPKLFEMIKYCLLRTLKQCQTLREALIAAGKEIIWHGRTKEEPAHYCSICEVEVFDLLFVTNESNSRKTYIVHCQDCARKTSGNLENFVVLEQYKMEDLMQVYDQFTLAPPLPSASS

Structure (SMILES): O=C(O)c1ccc(O)c(-c2nc3ccccc3o2)c1
inhibition [1]: 27%

Structure (SMILES): Oc1ccccc1-c1nc2ccccc2s1
inhibition [1]: inactive

Structure (SMILES): Oc1ccccc1-c1nc2ccccc2o1
inhibition [1]: 40%

Structure (SMILES): Oc1ccc(O)c(-c2nc3ccccc3o2)c1
Activity (A-375 [2]): 16.62%
Activity (A-375 [3]): 1.12%
Activity (A-375 [4]): 47.57%
IC50 [5]: 1.2 µM
IC50 (A-375 [6]): 24.7 µM
Activity (A-375 [7]): 10.96%
IC50 [8]: 25.7 µM
Activity (A-375 [9]): 61.05%
Activity (A-375 [10]): 73.38%
Activity (A-375 [11]): 51.31%
Activity (A-375 [12]): 67.12%
Activity (A-375 [13]): 10%
Activity (A-375 [14]): 24.14%
inhibition [15]: Active
Activity (A-375 [16]): 21.92%
Papp at 24 h, 500 µM [17]: 0.912 ×10⁻⁶ cm/s
Activity (A-375 [18]): 14.81%
inhibition [1]: 90%

Continued, values first:

inhibition [1]: 20%
Structure (SMILES): Oc1c(F)cc(F)cc1-c1nc2ccccc2o1

inhibition [1]: inactive
Structure (SMILES): COc1cc2c(cc1-c1nc3ccccc3o1)OCO2
